Compound activity from PubChem BioAssay.
Lmaj promast: Leishmania major promastigote growth inhibition, primary screen. Leishmania major promastigotes, resazurin fluorescence viability. inhibition, % at 10 µM. 200,000 compounds, 9% hits;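 also: promastigotes grown with compound for 44 hours at 28 °C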
G6PDH counter: L. mesenteroides G6PDH inhibitors, counter-screen for G6PDH-coupled screening assays, biochemical, Leuconostoc mesenteroides enzyme. glucose-6-phosphate dehydrogenase [Leuconostoc mesenteroides]. Purified L. mesenteroides G6PDH, diaphorase/resazurin coupled fluorescence, 45 min. inhibition, % at 5 µM. 200,000 compounds, 0.12% hits
Diaphorase act: compounds boosting diaphorase resazurin reduction – biochemical, uHTS, resorufin fluorescence, counter-screen for diaphorase-coupled primary assays, primary screen; AID 1229, 2008; 190,000 compounds, 0.005% hits; Diaphorase/resazurin coupled assay, 16 min; stronger effect = higher value; 1 = vehicle wells, 0 = NADH-free wells; activation factor at 20 µM;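 active = diaphorase activity raised at least twofold by the compound at 20 µM; inactive = activation factor below 2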
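Measured by – red resorufin fluorescence at 544/590 nm excitation/emission · Test system – Clostridium kluyveri diaphorase, purified enzyme · Incubation – reaction time 16 min, room temperature · Buffer or medium – 50 mM HEPES pH 7.4 with 4.542 mM MgCl2, 0.005% Tween 20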
WT yeast gro inh: growth inhibition of WT strain, primary screen, mitochondrial fusion inhibitor project, WT and mutant strains, chemical genetic; AID 1362, 2008; 190,000 compounds, 2.1% hits; inhibition, % at 10 µM; mitochondrial fusion phenotypic screen; in the data active = inhibition above about 58%; tested in S. cerevisiae
Diaphorase inh: diaphorase inhibitors and chemical oxidizers, primary screen, counter-screen for diaphorase-coupled primary assays, biochemical, uHTS, resorufin fluorescence; inhibition, % at 20 µM; 190,000 compounds, 0.69% hits; diaphorase resazurin-to-resorufin fluorescence, NADH, 16 min; bacterial (C. kluyveri) enzyme, not human;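 active = primary screen inhibition at 20 µM above a set limit, cut at about 50% in these data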;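 also: plate controls were DMSO with full reaction for no effect and wells lacking NADH for full effect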
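Benchmarks: positive control wells lacking NADH, neutral wells with DMSO only. System: bacterial diaphorase enzyme (C. kluyveri). Input: 0.14 U/mL diaphorase, enzyme working solution. Detection: resorufin fluorescence, excitation 544 nm, emission 590 nm. Times: 16-min room-temperature incubation before reading.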
Active calls of the source: *. The list is not random: actives were taken first. Their share in the collection is about 11%. Rule as the data show it, unless noted: active = inhibition above about 50%; inactive = the rest.

Results for CN1CCN(CCCNC(=S)Nc2ccc(F)c(Cl)c2)CC1 ?
Lmaj promast: 25.7; G6PDH counter: 6.8; Diaphorase act: 1.2; WT yeast gro inh: 9.3; Diaphorase inh: -15.1

How did COc1cc(CN(C(=S)NCC(=O)NC2CCCC2)C2CCCC2)cc(OC)c1OC do in these assays?
Lmaj promast: 2.1; G6PDH counter: 20.5; Diaphorase act: 0.9; WT yeast gro inh: -14.9; Diaphorase inh: 13.5

Results for O=[N+]([O-])c1cc(Cl)ccc1N1CCCC1 ?
Lmaj promast: -0.6; G6PDH counter: 6.4; Diaphorase act: 0.8; WT yeast gro inh: -6.0; Diaphorase inh: 23.8

What do the screens show for `CCOC(=O)C1=C(C)N=C2SC=C(C)N2C1c1ccc(OC)cc1` (centres undefined)?
Lmaj promast: -3.3; G6PDH counter: 3.7; Diaphorase act: 1; WT yeast gro inh: -9.1; Diaphorase inh: 0.5

What do the screens show for `CC1(C)Cc2c(sc(NC(=S)NC(=O)c3ccccc3)c2C(=O)O)CO1`?
Lmaj promast: -12.3; G6PDH counter: 8.6; Diaphorase act: 0.2; WT yeast gro inh: 6.3; Diaphorase inh: 78.4*

How did COC(=O)c1ccccc1NC(=S)N(Cc1ccc2c(c1)OCO2)Cc1cc2ccc(C)cc2[nH]c1=O do in these assays?
Lmaj promast: 97.4*; G6PDH counter: -19.2; Diaphorase act: 0.8; WT yeast gro inh: -9.1; Diaphorase inh: 24.5

What do the screens show for `O=CNc1ccc(S(=O)(=O)NCc2ccccc2)cc1`?
Lmaj promast: 1.3; G6PDH counter: -3.2; Diaphorase act: 1; WT yeast gro inh: -13.0; Diaphorase inh: -3.2

How did COCCSc1nnc(NC(=O)c2ccc(OC)c([N+](=O)[O-])c2)s1 do in these assays?
Lmaj promast: 5.2; G6PDH counter: 2.1; Diaphorase act: 1.1; WT yeast gro inh: -0.2; Diaphorase inh: -9.7

What do the screens show for `O=C(O)c1ccc(N2C(=O)/C(=C/c3ccc(-c4ccc([N+](=O)[O-])cc4)o3)C=C2c2ccccc2)cc1`?
Lmaj promast: 98.8*; G6PDH counter: 2.2; Diaphorase act: 0.4; WT yeast gro inh: 16.3; Diaphorase inh: 56.8*

How did Nc1cc2nc[nH]c2cc1N do in these assays?
Lmaj promast: 11.2; G6PDH counter: 10.3; Diaphorase act: 0.4; WT yeast gro inh: 1.7; Diaphorase inh: 60.6*

How did Cc1sc2nc(-c3ccccn3)[nH]c(=O)c2c1-c1ccccc1 do in these assays?
Lmaj promast: 99.4*; G6PDH counter: 3.5; Diaphorase act: 1; WT yeast gro inh: 55.9; Diaphorase inh: 0.3

Results for CCC(=O)Nc1ccc(F)c(Cl)c1 ?
Lmaj promast: 3.9; G6PDH counter: 22.3; Diaphorase act: 1; WT yeast gro inh: -8.3; Diaphorase inh: -0.5

How did O=C(C1CC1)N1N=C(C2CCCCC2)CC1(O)C(F)(F)F (centres undefined) do in these assays?
Lmaj promast: -6.8; G6PDH counter: 7.0; Diaphorase act: 0.9; WT yeast gro inh: 11.3; Diaphorase inh: 8.3

What do the screens show for `CCOC(=O)c1c(NC(=O)CSc2nnnn2CC)sc(C)c1C`?
Lmaj promast: 26.8; G6PDH counter: -5.3; Diaphorase act: 0.8; WT yeast gro inh: 8.2; Diaphorase inh: 22.5

What do the screens show for `COc1ccc(-n2nc(C(=O)NCC(=O)N3CCN(c4ccccn4)CC3)c3ccccc3c2=O)cc1`?
Lmaj promast: 23.3; G6PDH counter: 0.6; Diaphorase act: 0.8; WT yeast gro inh: 6.5; Diaphorase inh: 15.9

What do the screens show for `O=C(OC(C(=O)Nc1cccc(C(F)(F)F)c1)c1ccccc1)C1CCCCC1` (centres undefined)?
Lmaj promast: 6.3; G6PDH counter: -3.0; Diaphorase act: 0.8; WT yeast gro inh: 62.4*; Diaphorase inh: 23.3

What do the screens show for `O=C(/C=C/c1ccccc1)NC(=S)NNC(=O)Cc1cccs1`?
Lmaj promast: 23.4; G6PDH counter: 3.6; Diaphorase act: 1.1; WT yeast gro inh: 12.8; Diaphorase inh: -14.3

Results for CC1(C)CC(=O)C2=C(C1)OC1=C(C2)C(=O)CC(C)(C)C1 ?
Lmaj promast: -8.2; G6PDH counter: 3.7; Diaphorase act: 0.9; WT yeast gro inh: -8.6; Diaphorase inh: 8.9

Results for O=S(=O)(c1ccc(Cl)c(Cl)c1)c1snnc1-c1ccccc1 ?
Lmaj promast: 99.5*; G6PDH counter: -6.6; Diaphorase act: 0.8; WT yeast gro inh: 84.0*; Diaphorase inh: 21.1

Results for CSc1nc(NCc2ccco2)c2ccccc2n1 ?
Lmaj promast: 69.9*; G6PDH counter: 4.7; Diaphorase act: 0.9; WT yeast gro inh: 12.6; Diaphorase inh: 12.9

What do the screens show for `O=C(CN1CCCc2ccccc21)N/N=C/c1c(O)ccc2ccccc12`?
Lmaj promast: 98.5*; G6PDH counter: -15.5; Diaphorase act: 0.7; WT yeast gro inh: -26.9; Diaphorase inh: 25.2

Results for Cc1ccsc1/C=N/Nc1nc2ccccc2[nH]1 ?
Lmaj promast: 49.7; G6PDH counter: -20.8; Diaphorase act: 1; WT yeast gro inh: 12.5; Diaphorase inh: 3.9

How did CCC(=O)N1CCc2cc(S(=O)(=O)CCC(=O)Nc3cccc(C)n3)ccc21 do in these assays?
Lmaj promast: 55.7*; G6PDH counter: 0.0; Diaphorase act: 1; WT yeast gro inh: 13.8; Diaphorase inh: 0.3

Results for O=C(OCc1ccccc1Cl)c1ccccc1C(=O)c1ccccc1 ?
Lmaj promast: 18.6; G6PDH counter: 3.1; Diaphorase act: 0.9; WT yeast gro inh: 2.3; Diaphorase inh: 13.7

Results for COc1ccc(CNC(=S)Nc2ccc3nc(N4CCN(C)CC4)cc(C)c3c2)cc1 ?
Lmaj promast: 19.3; G6PDH counter: -2.1; Diaphorase act: 1.1; WT yeast gro inh: 14.3; Diaphorase inh: -12.3

What do the screens show for `COc1ccc(-c2csc(-c3[nH]cnc3N)n2)cc1`?
Lmaj promast: 96.2*; G6PDH counter: 11.1; Diaphorase act: 0.9; WT yeast gro inh: -10.3; Diaphorase inh: 8.8

How did Cn1cc(C(=O)N2CCc3ccccc32)cn1 do in these assays?
Lmaj promast: 42.0; G6PDH counter: -4.5; Diaphorase act: 0.9; WT yeast gro inh: 14.7; Diaphorase inh: 11.4

Results for O=[N+]([O-])c1ccc(Sc2nnnn2-c2ccccc2)c(Cl)c1 ?
Lmaj promast: 89.8*; G6PDH counter: 7.7; Diaphorase act: 0.9; WT yeast gro inh: -3.2; Diaphorase inh: 12.5

What do the screens show for `CC1CC(C)CN(CCCn2c(=S)[nH]c3ccccc3c2=O)C1` (centres undefined)?
Lmaj promast: 89.5*; G6PDH counter: -4.9; Diaphorase act: 0.9; WT yeast gro inh: -12.7; Diaphorase inh: 9.3

Results for COc1cccc(C2CCCCN2Cc2nc(-c3ccc(C)o3)oc2C)c1 (centres undefined) ?
Lmaj promast: -5.8; G6PDH counter: 6.9; Diaphorase act: 0.9; WT yeast gro inh: -10.3; Diaphorase inh: 11.7
